Laboratory results: paper PMC9588738 (Cancer research, 2022)

What was measured:
[1] = test system: MCF7-TamR and MCF7-LTLT BC model cells; experiment: Cell viability of therapy-resistant cells treated with PIP1; type: cell-based, human; settings: 7 days
PELP1 [2] = target: T1, PELP1 (Homo sapiens, UniProt Q8IZL8); experiment: PELP1 degradation by Western blotting; type: cell-based; settings: MCF7 cells, MG132 5 μM
Outline: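 ZR75 and MCF7 cells were exposed to graded test-compound concentrations for 24 h. For the proteasome arm, MCF7 cells received small molecule (10 μM, 4 and 6 h) or peptide (10 μM, 7 h), each ± MG132 (5 μM). Lysis used NP-40/Triton X-100 buffer with protease/phosphatase inhibitors and NEM. PELP1 was normalized to loading control, relative to untreated.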
Target sequence in this assay (Q8IZL8 whole entry): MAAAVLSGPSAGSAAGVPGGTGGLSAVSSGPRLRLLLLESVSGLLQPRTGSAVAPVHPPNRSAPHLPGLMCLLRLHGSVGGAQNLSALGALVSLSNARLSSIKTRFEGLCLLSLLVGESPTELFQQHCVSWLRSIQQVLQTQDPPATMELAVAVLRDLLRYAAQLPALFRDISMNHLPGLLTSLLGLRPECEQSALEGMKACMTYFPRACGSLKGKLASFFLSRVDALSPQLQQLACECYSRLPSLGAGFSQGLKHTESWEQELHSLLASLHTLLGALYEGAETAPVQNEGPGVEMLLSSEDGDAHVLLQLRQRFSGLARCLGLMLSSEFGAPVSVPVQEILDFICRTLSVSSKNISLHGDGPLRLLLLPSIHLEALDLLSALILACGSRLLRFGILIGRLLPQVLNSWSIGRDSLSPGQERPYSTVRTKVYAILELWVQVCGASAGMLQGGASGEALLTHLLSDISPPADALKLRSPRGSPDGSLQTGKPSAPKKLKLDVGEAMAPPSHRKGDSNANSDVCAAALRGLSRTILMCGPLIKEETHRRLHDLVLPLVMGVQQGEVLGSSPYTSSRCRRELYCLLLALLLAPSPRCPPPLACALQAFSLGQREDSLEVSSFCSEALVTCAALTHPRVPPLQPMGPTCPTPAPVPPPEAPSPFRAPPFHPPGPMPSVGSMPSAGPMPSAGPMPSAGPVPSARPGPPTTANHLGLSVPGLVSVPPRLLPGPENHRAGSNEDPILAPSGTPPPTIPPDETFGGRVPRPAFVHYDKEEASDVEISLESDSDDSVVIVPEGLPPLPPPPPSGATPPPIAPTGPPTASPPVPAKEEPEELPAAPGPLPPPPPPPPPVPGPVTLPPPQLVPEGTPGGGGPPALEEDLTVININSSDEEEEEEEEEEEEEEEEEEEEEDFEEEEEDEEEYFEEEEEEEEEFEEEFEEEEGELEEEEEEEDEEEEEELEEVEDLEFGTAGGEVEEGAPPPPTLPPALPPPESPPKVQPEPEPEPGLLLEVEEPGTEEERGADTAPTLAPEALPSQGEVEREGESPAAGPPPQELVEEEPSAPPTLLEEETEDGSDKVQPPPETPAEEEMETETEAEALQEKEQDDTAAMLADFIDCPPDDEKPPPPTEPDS

ZR75-PELP1 cells = experiment: MTT cell viability assay, ZR75-PELP1 cells; type: cell-based, human
Outline: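 ZR75-PELP1 cells were treated with peptide every 3 days, and MTT absorbance was read at day 7 (n=3). A screen compared ZR75 with ZR75-PELP1 cells.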

[3] = test system: E2 mediated ERE reporter activation; experiment: ERE-luciferase reporter assay; type: cell-based, human; settings: ZR75-PELP1 (PIP1) or ZR75 (SMIP34) cells
[4] = test system: ZR75-PELP1 and MCF7-PELP1 cells; experiment: QCM chemotaxis cell migration assay; type: cell-based, human; settings: 10 μM, 12 hours
PELP1 [5] = target: T1, PELP1; experiment: Biotin-Avidin pull-down assays; type: binding; settings: Biotin-tagged peptides, ZR75 nuclear lysate
Target sequence in this assay (Q8IZL8 2-1130): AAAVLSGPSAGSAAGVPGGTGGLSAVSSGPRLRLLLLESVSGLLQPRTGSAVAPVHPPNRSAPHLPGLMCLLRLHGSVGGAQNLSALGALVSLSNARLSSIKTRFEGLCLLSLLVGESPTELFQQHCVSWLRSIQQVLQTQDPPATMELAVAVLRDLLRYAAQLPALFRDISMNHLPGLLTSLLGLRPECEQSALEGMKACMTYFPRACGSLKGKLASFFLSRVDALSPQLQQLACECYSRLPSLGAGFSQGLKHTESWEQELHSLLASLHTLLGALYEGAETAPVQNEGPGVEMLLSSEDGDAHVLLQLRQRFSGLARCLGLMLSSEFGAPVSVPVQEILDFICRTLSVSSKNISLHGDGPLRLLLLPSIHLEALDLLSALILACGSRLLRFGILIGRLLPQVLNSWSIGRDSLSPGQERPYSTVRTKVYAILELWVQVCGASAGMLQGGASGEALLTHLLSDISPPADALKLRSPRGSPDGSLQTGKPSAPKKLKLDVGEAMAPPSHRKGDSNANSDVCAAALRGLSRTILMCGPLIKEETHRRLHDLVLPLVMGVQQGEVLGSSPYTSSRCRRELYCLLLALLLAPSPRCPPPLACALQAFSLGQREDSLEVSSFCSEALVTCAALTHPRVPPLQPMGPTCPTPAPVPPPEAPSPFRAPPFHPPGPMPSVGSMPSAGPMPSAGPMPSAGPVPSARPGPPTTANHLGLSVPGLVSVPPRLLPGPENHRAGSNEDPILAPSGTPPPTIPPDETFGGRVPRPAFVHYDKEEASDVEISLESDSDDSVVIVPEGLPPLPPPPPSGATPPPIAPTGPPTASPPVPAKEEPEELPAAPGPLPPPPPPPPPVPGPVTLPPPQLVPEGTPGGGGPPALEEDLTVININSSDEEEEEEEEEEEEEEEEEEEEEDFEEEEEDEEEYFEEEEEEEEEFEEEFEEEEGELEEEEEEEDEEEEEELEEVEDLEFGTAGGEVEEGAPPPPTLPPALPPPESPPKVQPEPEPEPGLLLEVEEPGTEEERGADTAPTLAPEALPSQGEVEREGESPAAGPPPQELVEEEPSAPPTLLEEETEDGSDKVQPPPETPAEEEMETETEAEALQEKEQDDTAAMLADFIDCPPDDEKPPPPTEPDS

[6] = test system: PELP1-shRNA expressing ZR75 cells; experiment: MTT cell viability assay, PELP1 knockdown cells; type: cell-based, human; settings: PELP1 knockdown vs control

PIP1: PELP1 inhibiting peptide with TAT signal; TAT-PIP1: GRKKRRQRRRGGMVEFRWSCPGRRKAKA (not fully specified; left off: Gal4 activation domain, end not stated, kept)
effect on cell viability of therapy-resistant cells [1]: significantly reduced the cell viability | PELP1 degradation in presence of proteasome inhibitor MG132 (PELP1 [2]): attenuated PIP1 mediated degradation of PELP1 | comparison of activity between hits in MTT assays (ZR75-PELP1 cells): more efficient anti-proliferative activity than PIP2 | effect on PELP1-mediated proliferation (ZR75-PELP1 cells; TAT-tagged peptides every 3 days, read at 7 days): significantly inhibited PELP1-mediated proliferation | E2 induced ERE reporter activity [3]: significantly decreased E2 mediated ERE reporter activation | cell migration [4]: significant decrease in the cell migration | relative affinity to bind PELP1 (peptide pull-down) (PELP1 [5]): higher affinity to bind to PELP1 than PIP2 | activity when PELP1 is knocked down [6]: substantially reduced the activity of PIP1
